ChEMBL document CHEMBL4387724, “2-Pyridineformamide N(4)-ring incorporated thiosemicarbazones inhibit MCF-7 cells by inhibiting JNK pathway” (Bioorg Med Chem Lett, 2019)

Experiments:
MCF7 [1] = assay: Cytotoxicity against human MCF7 cells assessed as reduction in cell growth incubated for 72 hrs by MTT assay; type: functional, cell-based; conditions: MCF7, 72 h
How it was run: (§1)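 Cells grown in DMEM with 10% FBS and penicillin-streptomycin at 37 °C, 5% CO2, seeded at 3000 cells/well and attached overnight. Screening series given at 1, 3, 10, 100 μM; follow-up agent at 100 nM–3 μM; both 72 h, with 0.1% DMSO vehicle. MTT (5 mg/mL stock) added for 3 h at 37 °C, formazan dissolved in DMSO, absorbance read at 570 nm. Viability expressed as % of DMSO-treated wells from replicates.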

A-431 [2] = assay: Cytotoxicity against human A431 cells assessed as reduction in cell growth incubated for 72 hrs by MTT assay; type: functional, cell-based; conditions: A-431, 72 h; how it was run: as §1
A-375 [3] = assay: Cytotoxicity against human A375 cells assessed as reduction in cell growth incubated for 72 hrs by MTT assay; type: functional, cell-based; conditions: A-375, 72 h; how it was run: as §1
HeLa [4] = assay: Cytotoxicity against human HeLa cells assessed as reduction in cell growth incubated for 72 hrs by MTT assay; type: functional, cell-based; how it was run: as §1
A-375 [5] = assay: Cytotoxicity against human A375 cells assessed as reduction in cell growth at 1 uM incubated for 72 hrs by MTT assay relative to control; type: functional; conditions: A-375, 72 h, read-out: GI; how it was run: as §1
A-375 [6] = assay: Cytotoxicity against human A375 cells assessed as reduction in cell growth at 3 uM incubated for 72 hrs by MTT assay relative to control; type: functional; conditions: A-375, 72 h, read-out: GI; how it was run: as §1
A-375 [7] = assay: Cytotoxicity against human A375 cells assessed as reduction in cell growth at 10 uM incubated for 72 hrs by MTT assay relative to control; type: functional; conditions: A-375, 72 h, read-out: GI; how it was run: as §1
A-375 [8] = assay: Cytotoxicity against human A375 cells assessed as reduction in cell growth at 30 uM incubated for 72 hrs by MTT assay relative to control; type: functional; conditions: A-375, 72 h, read-out: GI
A-375 [9] = assay: Cytotoxicity against human A375 cells assessed as reduction in cell growth at 100 uM incubated for 72 hrs by MTT assay relative to control; type: functional; conditions: A-375, 72 h, read-out: GI; how it was run: as §1
A-431 [10] = assay: Cytotoxicity against human A431 cells assessed as reduction in cell growth at 1 uM incubated for 72 hrs by MTT assay relative to control; type: functional; conditions: A-431, 72 h, read-out: GI; how it was run: as §1
A-431 [11] = assay: Cytotoxicity against human A431 cells assessed as reduction in cell growth at 3 uM incubated for 72 hrs by MTT assay relative to control; type: functional; conditions: A-431, 72 h, read-out: GI; how it was run: as §1
A-431 [12] = assay: Cytotoxicity against human A431 cells assessed as reduction in cell growth at 10 uM incubated for 72 hrs by MTT assay relative to control; type: functional; conditions: A-431, 72 h, read-out: GI; how it was run: as §1
A-431 [13] = assay: Cytotoxicity against human A431 cells assessed as reduction in cell growth at 30 uM incubated for 72 hrs by MTT assay relative to control; type: functional; conditions: A-431, 72 h, read-out: GI
A-431 [14] = assay: Cytotoxicity against human A431 cells assessed as reduction in cell growth at 100 uM incubated for 72 hrs by MTT assay relative to control; type: functional; conditions: A-431, 72 h, read-out: GI; how it was run: as §1
HeLa [15] = assay: Cytotoxicity against human HeLa cells assessed as reduction in cell growth at 1 uM incubated for 72 hrs by MTT assay relative to control; type: functional; conditions: read-out: GI; how it was run: as §1
HeLa [16] = assay: Cytotoxicity against human HeLa cells assessed as reduction in cell growth at 3 uM incubated for 72 hrs by MTT assay relative to control; type: functional; conditions: read-out: GI; how it was run: as §1
HeLa [17] = assay: Cytotoxicity against human HeLa cells assessed as reduction in cell growth at 10 uM incubated for 72 hrs by MTT assay relative to control; type: functional; conditions: read-out: GI; how it was run: as §1
HeLa [18] = assay: Cytotoxicity against human HeLa cells assessed as reduction in cell growth at 30 uM incubated for 72 hrs by MTT assay relative to control; type: functional; conditions: read-out: GI
HeLa [19] = assay: Cytotoxicity against human HeLa cells assessed as reduction in cell growth at 100 uM incubated for 72 hrs by MTT assay relative to control; type: functional; conditions: read-out: GI; how it was run: as §1
MCF7 [20] = assay: Cytotoxicity against human MCF7 cells assessed as reduction in cell growth at 1 uM incubated for 72 hrs by MTT assay relative to control; type: functional; conditions: MCF7, 72 h, read-out: GI; how it was run: as §1
MCF7 [21] = assay: Cytotoxicity against human MCF7 cells assessed as reduction in cell growth at 3 uM incubated for 72 hrs by MTT assay relative to control; type: functional; conditions: MCF7, 72 h, read-out: GI; how it was run: as §1
MCF7 [22] = assay: Cytotoxicity against human MCF7 cells assessed as reduction in cell growth at 10 uM incubated for 72 hrs by MTT assay relative to control; type: functional; conditions: MCF7, 72 h, read-out: GI; how it was run: as §1
MCF7 [23] = assay: Cytotoxicity against human MCF7 cells assessed as reduction in cell growth at 30 uM incubated for 72 hrs by MTT assay relative to control; type: functional; conditions: MCF7, 72 h, read-out: GI
MCF7 [24] = assay: Cytotoxicity against human MCF7 cells assessed as reduction in cell growth at 100 uM incubated for 72 hrs by MTT assay relative to control; type: functional; conditions: MCF7, 72 h, read-out: GI; how it was run: as §1

Row | SMILES | IC50 (MCF7 [1]) | IC50 (A-431 [2]) | IC50 (A-375 [3]) | IC50 (HeLa [4]) | inhibition of growth at 1 µM (A-375 [5]) | inhibition of growth at 3 µM (A-375 [6]) | inhibition of growth at 10 µM (A-375 [7]) | inhibition of growth at 30 µM (A-375 [8]) | inhibition of growth at 100 µM (A-375 [9]) | inhibition of growth at 1 µM (A-431 [10]) | inhibition of growth at 3 µM (A-431 [11]) | inhibition of growth at 10 µM (A-431 [12]) | inhibition of growth at 30 µM (A-431 [13]) | inhibition of growth at 100 µM (A-431 [14]) | inhibition of growth at 1 µM (HeLa [15]) | inhibition of growth at 3 µM (HeLa [16]) | inhibition of growth at 10 µM (HeLa [17]) | inhibition of growth at 30 µM (HeLa [18]) | inhibition of growth at 100 µM (HeLa [19]) | inhibition of growth at 1 µM (MCF7 [20]) | further results
1 | N/C(=N\NC(=S)N1CCSCC1)c1ccc(F)cn1 | 21.4 µM | 1.2 µM | 0.9 µM | 1.7 µM | 55.1% | 62.2% | 70.9% | 78.7% | 83.2% | 48.7% | 61.2% | 61.8% | 84.6% | 86.6% | 19.6% | 62.9% | 70.5% | 81.7% | 88.1% | 30.6% | inhibition of growth at 3 µM (MCF7 [21]): 35.4%; inhibition of growth at 10 µM (MCF7 [22]): 38.1%; inhibition of growth at 30 µM (MCF7 [23]): 58.8%; inhibition of growth at 100 µM (MCF7 [24]): 65.7%
2 | N/C(=N\NC(=S)N1CCSCC1)c1ccccn1 | 8.8 µM | 6.7 µM | 0.76 µM | 7.8 µM | 34% | 80% | 83.9% | 86% | 87.8% | 31.7% | 37.2% | 61.4% | 81.3% | 80.8% | 25.1% | 39.7% | 54.5% | 80.6% | 88.7% | 16.3% | inhibition of growth at 3 µM (MCF7 [21]): 29%; inhibition of growth at 10 µM (MCF7 [22]): 54.3%; inhibition of growth at 30 µM (MCF7 [23]): 72.6%; inhibition of growth at 100 µM (MCF7 [24]): 72.4%
3 | Cc1ccnc(/C(N)=N/NC(=S)N2CCCC2)c1 | 1.2 µM | 0.9 µM | 0.72 µM | 1.9 µM | 69% | 80% | 86% | 87.9% | 88.8% | 58.5% | 63% | 71.2% | 84.2% | 86.9% | 25.9% | 52.1% | 67% | 86.4% | 88.1% | 49% | inhibition of growth at 3 µM (MCF7 [21]): 57.7%; inhibition of growth at 10 µM (MCF7 [22]): 63.6%; inhibition of growth at 30 µM (MCF7 [23]): 82.2%; inhibition of growth at 100 µM (MCF7 [24]): 87.7%
4 | Cc1ccnc(/C(N)=N/NC(=S)N2CCCCC2)c1 | 18.8 µM | 18.9 µM | 1.9 µM | 7.7 µM | 33.5% | 69.5% | 81.2% | 80% | 85.6% | 31.1% | 36.5% | 39.7% | 62.8% | 77.6% | 15.3% | 23.9% | 62.1% | 69.1% | 70.8% | 21.2% | inhibition of growth at 3 µM (MCF7 [21]): 29.4%; inhibition of growth at 10 µM (MCF7 [22]): 40.7%; inhibition of growth at 30 µM (MCF7 [23]): 61.7%; inhibition of growth at 100 µM (MCF7 [24]): 80.1%
5 | Cc1cccc(/C(N)=N/NC(=S)N2CCOCC2)n1 | 21.5 µM | 4.3 µM | 14 µM | 2.2 µM | 30.2% | 34.7% | 43.6% | 74.3% | 83.8% | 47.2% | 45.8% | 68.1% | 80% | 84.8% | 25.7% | 65.7% | 85.4% | 86.9% | 82.4% | 11.7% | inhibition of growth at 3 µM (MCF7 [21]): 21.6%; inhibition of growth at 10 µM (MCF7 [22]): 39.1%; inhibition of growth at 30 µM (MCF7 [23]): 57.8%; inhibition of growth at 100 µM (MCF7 [24]): 74.7%
